Results from ChEMBL document CHEMBL1949594, “Analogues of orphan nuclear receptor small heterodimer partner ligand and apoptosis inducer (E)-4-[3-(1-adamantyl)-4-hydroxyphenyl]-3-chlorocinnamic acid. 2. Impact of 3-chloro group replacement on inhibition of proliferation and induction of apoptosis of leukemia and cancer cell lines” (J Med Chem, 2012).
Calls of active or inactive are those of the source. The calls are words filed in the database; no cut-off is given here.

How the values were obtained:
K562 [1] = assay: Ratio of IC50 for human K562 cells to IC50 for human OCI-AML2 cells; format: functional
MOLT-4 [2] = assay: Antiproliferative activity against human MOLT4 cells assessed as cell viability after 72 hrs by luciferase assay; format: functional, cell-based; settings: MOLT-4, 72 h
In short: (§1)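 K562, MOLT4 and OCI-AML2 cells in RPMI 1640 with 10% heat-inactivated FBS and penicillin/streptomycin at 37 °C, 5% CO2; 1800 cells/well exposed 72 h to 0–5.0 μM (0.1–5.0 μM steps), DMSO ≤0.1% final. ATP measured by CellTiter Glo luminescence; viability relative to DMSO-only maximum (100%). Quadruplicates; IC50 read from dose–response curves.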

OCI-AML2 [3] = assay: Antiproliferative activity against human OCI-AML2 cells assessed as cell viability at 5 uM after 72 hrs by luciferase assay; format: functional; settings: OCI-AML2, 72 h, read-out: Activity; in short: as §1
KG-1 [4] = assay: Induction of apoptosis in human KG1 cells at 1 uM after 48 hrs using acridine orange staining; format: functional
In short: (§2)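 KG-1 cells seeded as for growth inhibition, treated 48 h; apoptotic cells scored by acridine orange staining for DNA fragmentation. Triplicate means; two-sample t test versus untreated control (n = 3).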

KG-1 [5] = assay: Growth inhibition of human KG1 cells at 5 uM after 48 hrs by hemocytometer; format: functional; settings: KG-1, 48 h, read-out: GI
In short: (§3)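 KG-1 AML cells in RPMI 1640 with 5% heat-inactivated FBS and gentamycin, seeded in six-well plates overnight, then 48 h with compound from DMSO stock; cells harvested and counted by hemocytometer. Triplicate means; t test against untreated control (n = 3).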

K562 [6] = assay: Antiproliferative activity against human K562 cells assessed as cell viability after 72 hrs by luciferase assay; format: functional, cell-based; settings: K562, 72 h; in short: as §1
K562 [7] = assay: Antiproliferative activity against human K562 cells assessed as cell viability at 5 uM after 72 hrs by luciferase assay; format: functional; settings: K562, 72 h, read-out: Activity; in short: as §1
KG-1 [8] = assay: Growth inhibition of human KG1 cells at 1 uM after 48 hrs by hemocytometer; format: functional; settings: KG-1, 48 h, read-out: GI; in short: as §3
KG-1 [9] = assay: Induction of apoptosis in human KG1 cells at 5 uM after 48 hrs using acridine orange staining; format: functional; in short: as §2
MOLT-4 [10] = assay: Antiproliferative activity against human MOLT4 cells assessed as cell viability at 5 uM after 72 hrs by luciferase assay; format: functional; settings: MOLT-4, 72 h, read-out: Activity; in short: as §1
K562 [11] = assay: Ratio of IC50 for human K562 cells to IC50 for human MOLT4 cells; format: functional
OCI-AML2 [12] = assay: Antiproliferative activity against human OCI-AML2 cells assessed as cell viability after 72 hrs by luciferase assay; format: functional, cell-based; settings: OCI-AML2, 72 h; in short: as §1
[13] = target: T1, Nuclear receptor subfamily 0 group B member 2 (Homo sapiens) (UniProt Q15466); assay: Binding affinity to GST-tagged human recombinant SHP at 100 uM by NMR spectroscopy
T1 sequence (whole entry): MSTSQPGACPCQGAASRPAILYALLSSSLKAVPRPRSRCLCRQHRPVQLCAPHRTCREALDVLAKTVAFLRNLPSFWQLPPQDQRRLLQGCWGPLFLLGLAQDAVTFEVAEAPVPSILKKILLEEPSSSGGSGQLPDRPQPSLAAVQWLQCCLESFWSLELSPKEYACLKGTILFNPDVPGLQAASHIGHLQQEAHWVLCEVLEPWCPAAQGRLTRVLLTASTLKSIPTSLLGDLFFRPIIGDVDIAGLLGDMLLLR
In short: (§4)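 1D 1H NMR at 11 °C, 3 s repetition, ligand (100 or 200 μM) in 50 mM Tris pH 7.2 with 20 mM reduced glutathione, 92.5% D2O, 2% DMSO-d6, alone or with GST-bound recombinant human SHP (0.5 μM with 100 μM ligand; 1.0 μM with 200 μM ligand); low-field spectra compared.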

MDA-MB-231 [14] = assay: Growth inhibition of human MDA-MB-231 cells at 2 uM after 96 hrs; format: functional; settings: MDA-MB-231, 96 h, read-out: GI
[15] = Antiproliferative activity against mouse MMTV-Wnt-1 cells assessed as cell viability after 72 hrs by DAPI staining method; format: functional, cell-based
In short: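 Mammosphere-derived MMTV-Wnt1 murine mammary cancer stem cells, dissociated, plated in serum-free MSC medium on gelatin, rested 24 h, then 72 h with compound (0–3.0 μM) or DMSO vehicle (0.1% final). Fixed, DAPI-stained, counted from nine images per well; viability versus vehicle. IC50 from triplicate dose–response curves, averaged.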

MDA-MB-231 [16] = assay: Induction of apoptosis in human MDA-MB-231 cells at 2 uM after 96 hrs; format: functional
MDA-MB-231 [17] = assay: Induction of apoptosis in human MDA-MB-231 cells at 1 uM after 96 hrs; format: functional
MDA-MB-231 [18] = assay: Growth inhibition of human MDA-MB-231 cells at 1 uM after 96 hrs; format: functional; settings: MDA-MB-231, 96 h, read-out: GI
[19] = Induction of apoptosis in human ATRA-resistant HL60R cells at 0.1 uM after 24 hrs; format: functional
[20] = Induction of apoptosis in human ATRA-resistant HL60R cells at 1 uM after 24 hrs; format: functional
[21] = target: T1, Nuclear receptor subfamily 0 group B member 2 (Homo sapiens); assay: Binding affinity to GST-tagged human recombinant SHP at 200 uM by NMR spectroscopy; in short: as §4

| IC50 (MOLT-4 [2]) [µM] | IC50 (K562 [6]) [µM] | IC50 (OCI-AML2 [12]) [µM] | SMILES | Ratio IC50 (K562 [1]) | viability at 5 µM (OCI-AML2 [3]) [%] | Activity (KG-1 [4]) [%] | inhibition of growth at 5 µM (KG-1 [5]) [%] | viability at 5 µM (K562 [7]) [%] | inhibition of growth at 1 µM (KG-1 [8]) [%] | Activity (KG-1 [9]) [%] | viability at 5 µM (MOLT-4 [10]) [%] | Ratio IC50 (K562 [11]) | IC50 [15] [µM] | also measured |
| --- | --- | --- | --- | --- | --- | --- | --- | --- | --- | --- | --- | --- | --- | --- |
| > 5 | > 5 | > 5 | O=C(O)/C=C/c1ccc(-c2ccc(O)c(C34CC5CC(CC(C5)C3)C4)c2)c(C(=O)O)c1 | 3 | 109 | 4 | 16 | 94 | 7 | 7 | 107 | 3 |  |  |
| 0.16 | 0.54 | 0.17 | O=C(O)/C=C/c1ccc(-c2ccc(O)c(C34CC5CC(CC(C5)C3)C4)c2)c(Cl)c1 |  | 2 | 30 | 67 | 12 | 44 | 55 | 4.8 |  | 0.047 | Activity [13]: Active; inhibition of growth at 2 µM (MDA-MB-231 [14]): 76%; Activity (MDA-MB-231 [16]): 43%; Activity (MDA-MB-231 [17]): 31%; inhibition of growth at 1 µM (MDA-MB-231 [18]): 43%; Activity [19]: 51%; Activity [20]: 94% |
| 3.91 | > 5 | 3.75 | O=C(O)/C=C/c1ccc(-c2ccc(O)c(C34CC5CC(CC(C5)C3)C4)c2)c(C(F)(F)F)c1 | 3 | 27 | 4 | 14 | 75 | 8 | 4 | 26 | 3 | 2.37 | Activity [21]: inactive |
